Measured values reported in ChEMBL document CHEMBL5724801, “EUbOPEN Chemogenomics Library - Multiplex” (2024).
Where “and” joins values, the source holds several entries; their conditions need not be identical. Equal values may be shown once.

Tested on: Fibroblast
Test: Multiplex assay against human fibroblast
Assay type: toxicity, cell-based
Method in brief: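 Compound was added to live cells that had been stained at seeding with Hoechst33342, BioTracker Green Microtubule Cytoskeleton Dye, MitoTracker Red and Annexin V Alexa Fluor 680, and imaging followed on a CQ1 microscope at 37°C and 5% CO2. CellPathfinder machine-learning gating divided cells into Hoechst high-intensity objects or normal cells, normal cells into healthy, pyknosed or fragmented nuclei, and pyknosed cells into mitotic or apoptotic. Tubulin, mitochondrial-mass and membrane-permeability phenotypes are per cents of healthy-nucleus cells.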

[1] = 12 h, 1 µM, compound concentration 1 uM
[2] = 12 h, 10 µM, compound concentration 10 uM
[3] = 24 h, 1 µM, compound concentration 1 uM
[4] = 24 h, 10 µM, compound concentration 10 uM
[5] = 48 h, 1 µM, compound concentration 1 uM
[6] = 48 h, 10 µM, compound concentration 10 uM

## CC(C)(O)c1cnc(N2C[C@@]3(CCC[C@](C)(Cn4cnc5ccc(C#N)cc54)C3)OC2=O)cn1 [GSK2798745]
[1]
  Population Apoptotic (%): 7.14% and 16.22%
  Population Fragmented Nuclei (%): 12.71% and 8%
  Population Healthy Nuclei (%): 63.56% and 75.56%
  Population Hoechst High Intensity Objects (%): 0%
  Population Membrane Permeable-Phenotype (%): 4% and 4.12%
  Population Mitochondria Different-Phenotype (%): 13.33% and 10.59%
  Population Mitotic Cells (%): 92.86% and 83.78%
  Population Normal (%): 100%
  Population Pyknosed Nuclei (%): 23.73% and 16.44%
  Population Tubulin-Different-Phenotype (%): 16% and 20%
  Total Cell Count: 118 and 225
[2]
  Population Apoptotic (%): 11.76% and 21.62%
  Population Fragmented Nuclei (%): 16.26% and 5.53%
  Population Healthy Nuclei (%): 50.25% and 77.42%
  Population Hoechst High Intensity Objects (%): 0%
  Population Membrane Permeable-Phenotype (%): 14.71% and 12.5%
  Population Mitochondria Different-Phenotype (%): 18.63% and 22.62%
  Population Mitotic Cells (%): 88.24% and 78.38%
  Population Normal (%): 100%
  Population Pyknosed Nuclei (%): 33.5% and 17.05%
  Population Tubulin-Different-Phenotype (%): 52.94% and 55.95%
  Total Cell Count: 203 and 217
[3]
  Population Apoptotic (%): 9.09% and 21.05%
  Population Fragmented Nuclei (%): 14.29% and 4.76%
  Population Healthy Nuclei (%): 65.22% and 87.01%
  Population Hoechst High Intensity Objects (%): 0%
  Population Membrane Permeable-Phenotype (%): 1.9% and 5.97%
  Population Mitochondria Different-Phenotype (%): 4.76% and 5.97%
  Population Mitotic Cells (%): 90.91% and 78.95%
  Population Normal (%): 100%
  Population Pyknosed Nuclei (%): 20.5% and 8.23%
  Population Tubulin-Different-Phenotype (%): 16.19% and 21.89%
  Total Cell Count: 161 and 231
[4]
  Population Apoptotic (%): 11.11% and 25.81%
  Population Fragmented Nuclei (%): 15.38% and 6.88%
  Population Healthy Nuclei (%): 68.33% and 78.9%
  Population Hoechst High Intensity Objects (%): 0%
  Population Membrane Permeable-Phenotype (%): 9.93% and 5.81%
  Population Mitochondria Different-Phenotype (%): 12.58% and 22.09%
  Population Mitotic Cells (%): 88.89% and 74.19%
  Population Normal (%): 100%
  Population Pyknosed Nuclei (%): 16.29% and 14.22%
  Population Tubulin-Different-Phenotype (%): 52.32% and 62.21%
  Total Cell Count: 221 and 218
[5]
  Population Fragmented Nuclei (%): 10.86% and 4.58%
  Population Healthy Nuclei (%): 82.29% and 90.83%
  Population Hoechst High Intensity Objects (%): 0%
  Population Membrane Permeable-Phenotype (%): 0% and 4.13%
  Population Mitotic Cells (%): 91.67% and 63.64%
  Population Normal (%): 100%
  Population Pyknosed Nuclei (%): 6.86% and 4.58%
  Population Tubulin-Different-Phenotype (%): 12.5% and 17.89%
  Total Cell Count: 175 and 240
[6]
  Population Apoptotic (%): 14.29% and 42.11%
  Population Fragmented Nuclei (%): 11.06% and 7.96%
  Population Healthy Nuclei (%): 78.85% and 83.63%
  Population Hoechst High Intensity Objects (%): 0%
  Population Membrane Permeable-Phenotype (%): 4.27% and 11.64%
  Population Mitochondria Different-Phenotype (%): 21.95% and 10.05%
  Population Mitotic Cells (%): 85.71% and 57.89%
  Population Normal (%): 100%
  Population Pyknosed Nuclei (%): 10.1% and 8.41%
  Population Tubulin-Different-Phenotype (%): 44.51% and 59.79%
  Total Cell Count: 208 and 226

## CCOC(=O)c1cnn(-c2ccc(NC(=O)C(Cl)=C(Cl)Cl)cc2)c1C(F)(F)F
[1]
  Population Apoptotic (%): 8.82% and 15%
  Population Fragmented Nuclei (%): 15.65% and 11.22%
  Population Healthy Nuclei (%): 61.22% and 68.37%
  Population Hoechst High Intensity Objects (%): 0%
  Population Membrane Permeable-Phenotype (%): 5.56% and 0%
  Population Mitochondria Different-Phenotype (%): 6.67% and 10.45%
  Population Mitotic Cells (%): 91.18% and 85%
  Population Normal (%): 100%
  Population Pyknosed Nuclei (%): 23.13% and 20.41%
  Population Tubulin-Different-Phenotype (%): 8.89% and 11.94%
  Total Cell Count: 147 and 196
[2]
  Population Apoptotic (%): 23.28% and 49.64%
  Population Fragmented Nuclei (%): 10.69% and 2.33%
  Population Healthy Nuclei (%): 16.35% and 18.02%
  Population Hoechst High Intensity Objects (%): 0%
  Population Membrane Permeable-Phenotype (%): 7.69% and 12.9%
  Population Mitotic Cells (%): 76.72% and 50.36%
  Population Normal (%): 100%
  Population Pyknosed Nuclei (%): 72.96% and 79.65%
  Population Tubulin-Different-Phenotype (%): 42.31% and 54.84%
  Total Cell Count: 159 and 172
[3]
  Population Apoptotic (%): 32.35% and 26.32%
  Population Fragmented Nuclei (%): 13.42% and 8.93%
  Population Healthy Nuclei (%): 63.76% and 82.59%
  Population Hoechst High Intensity Objects (%): 0%
  Population Membrane Permeable-Phenotype (%): 1.05% and 1.08%
  Population Mitochondria Different-Phenotype (%): 5.26% and 3.78%
  Population Mitotic Cells (%): 67.65% and 73.68%
  Population Normal (%): 100%
  Population Pyknosed Nuclei (%): 22.82% and 8.48%
  Population Tubulin-Different-Phenotype (%): 12.63% and 12.43%
  Total Cell Count: 149 and 224
[4]
  Population Apoptotic (%): 37.76% and 80.65%
  Population Fragmented Nuclei (%): 17.09% and 8.6%
  Population Healthy Nuclei (%): 20.89% and 24.73%
  Population Hoechst High Intensity Objects (%): 0%
  Population Membrane Permeable-Phenotype (%): 15.15% and 43.48%
  Population Mitochondria Different-Phenotype (%): 0% and 19.57%
  Population Normal (%): 100%
  Population Pyknosed Nuclei (%): 62.03% and 66.67%
  Population Tubulin-Different-Phenotype (%): 39.39% and 84.78%
  Total Cell Count: 158 and 186
[5]
  Population Apoptotic (%): 35.29% and 26.67%
  Population Fragmented Nuclei (%): 12.65% and 7.11%
  Population Healthy Nuclei (%): 77.11% and 86.22%
  Population Hoechst High Intensity Objects (%): 0%
  Population Membrane Permeable-Phenotype (%): 0.78% and 1.55%
  Population Mitotic Cells (%): 64.71% and 73.33%
  Population Normal (%): 100%
  Population Pyknosed Nuclei (%): 10.24% and 6.67%
  Population Tubulin-Different-Phenotype (%): 4.69% and 11.86%
  Total Cell Count: 166 and 225
[6]
  Population Apoptotic (%): 35.48% and 83.87%
  Population Fragmented Nuclei (%): 22.75% and 43.62%
  Population Healthy Nuclei (%): 58.68% and 39.89%
  Population Hoechst High Intensity Objects (%): 0%
  Population Membrane Permeable-Phenotype (%): 14.29% and 37.33%
  Population Mitochondria Different-Phenotype (%): 15.31% and 25.33%
  Population Normal (%): 100%
  Population Pyknosed Nuclei (%): 18.56% and 16.49%
  Population Tubulin-Different-Phenotype (%): 40.82% and 89.33%
  Total Cell Count: 167 and 188
